In brackets after ≈: the same amount, converted by molar mass.
What was measured:
Acetyl-CoA carboxylase 1 [1] = target: Acetyl-CoA carboxylase 1 (Homo sapiens, UniProt Q13085); experiment: Inhibition of human recombinant his-tagged ACC1 expressed in baculovirus/Sf9 cell assessed as inorganic phosphate formation […] measured after 1.5 hrs by Malachite green reagent method
[2] = Lipophilicity, log D of the compound; type: physicochemical; settings: octanol/water
Homo sapiens = species on record: Homo sapiens; experiment: Ratio IC50 for human ACC2 to IC50 for human ACC1
Acetyl-CoA carboxylase 2 = Acetyl-CoA carboxylase 2 (Homo sapiens, UniProt O00763); experiment: Inhibition of human recombinant his-tagged ACC2 expressed in baculovirus/Sf9 cell assessed as inorganic phosphate formation […] measured after 1.5 hrs by Malachite green reagent method
Rattus norvegicus = experiment: Antiobesity activity in obese Zucker rat assessed as reduction in hepatic malonyl-coA level, iv administered 2 hrs; type: functional; set-up: scale not given: the % may be the effect or the level left
How it was run: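 Obese Zucker rats were anaesthetized with Inactin (180 mg/kg ip), tracheotomized and fitted with carotid and jugular catheters. After 1.5 h post-surgery stabilization at 37.5 °C, compound or vehicle was infused iv; lean vehicle controls were included. Hepatic malonyl-CoA was measured by ion-pair HPLC–negative ESI MS/MS against a ¹³C₃ internal standard and related to plasma free exposure (fu×Cp/rat ACC2 IC50).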

Acetyl-CoA carboxylase 1 [3] = target: Acetyl-CoA carboxylase 1 (Rattus norvegicus, UniProt P11497); experiment: Inhibition of rat ACC1 assessed as inorganic phosphate generation preincubated for 5 mins measured after 1.5 hrs using Malachite green reagent method
[4] = target: Acetyl-Coenzyme A carboxylase 2 (Rattus norvegicus, UniProt Q1HEC0); experiment: Inhibition of ACC2 […] preincubated for 15 mins measured after 1.5 hrs using Malachite green reagent method
[5] = Oral bioavailability in C57BL/6 mouse at 10 umol/kg; type: ADME, organism-based; settings: in vivo
[6] = Intrinsic clearance in human liver microsome at 1 uM after 30 mins by LC-UV/MS analysis; type: ADME; settings: liver microsomes
[7] = Clearance in Sprague-Dawley rat at 3 to 5 umol/kg, iv; type: ADME, organism-based; settings: in vivo
[8] = Half life in C57BL/6 mouse at 10 umol/kg, po; type: ADME, organism-based; settings: in vivo
[9] = Clearance in C57BL/6 mouse at 5 umol/kg, iv and 10 umol/kg, po; type: ADME, organism-based; settings: in vivo
[10] = Volume of distribution in C57BL/6 mouse at 5 umol/kg, iv and 10 umol/kg, po; type: ADME, organism-based; settings: in vivo
[11] = Fraction unbound in human plasma at 10 uM after 18 hrs by equilibrium dialysis method; type: ADME, cell-free
[12] = Solubility of the compound after 16 hrs by LC-UV/MS analysis; type: physicochemical
CYP3A4 = CYP3A4 (Homo sapiens, UniProt P08684); experiment: Inhibition of CYP3A4 at 13 uM; type: ADME
CYP2C9 = CYP2C9 (Homo sapiens, UniProt P11712); experiment: Inhibition of CYP2C9 at 13 uM; type: ADME
CYP1A2 = target: T1, CYP1A2 (Homo sapiens, UniProt P05177); experiment: Inhibition of CYP1A2 at 13 uM; type: ADME
T1 sequence (P05177 whole entry): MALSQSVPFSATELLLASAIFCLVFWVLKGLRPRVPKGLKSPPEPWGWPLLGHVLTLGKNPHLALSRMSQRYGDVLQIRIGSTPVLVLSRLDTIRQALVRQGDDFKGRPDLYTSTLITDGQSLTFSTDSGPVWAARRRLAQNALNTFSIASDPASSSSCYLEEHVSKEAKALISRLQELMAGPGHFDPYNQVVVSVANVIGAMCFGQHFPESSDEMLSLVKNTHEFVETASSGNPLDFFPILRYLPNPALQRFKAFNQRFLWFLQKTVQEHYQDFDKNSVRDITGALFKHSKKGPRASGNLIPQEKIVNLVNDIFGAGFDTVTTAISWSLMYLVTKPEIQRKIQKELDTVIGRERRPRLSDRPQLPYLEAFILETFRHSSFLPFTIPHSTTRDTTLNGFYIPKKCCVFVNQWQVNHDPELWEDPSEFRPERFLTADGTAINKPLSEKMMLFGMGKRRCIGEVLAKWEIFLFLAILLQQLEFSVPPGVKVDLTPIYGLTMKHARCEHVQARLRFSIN

CYP2C19 = CYP2C19 (Homo sapiens, UniProt P33261); experiment: Inhibition of CYP2C19 at 13 uM; type: ADME
CYP2D6 = CYP2D6 (Homo sapiens, UniProt P10635); experiment: Inhibition of CYP2D6 at 13 uM; type: ADME
Sequence of CYP2D6 (P10635 whole entry): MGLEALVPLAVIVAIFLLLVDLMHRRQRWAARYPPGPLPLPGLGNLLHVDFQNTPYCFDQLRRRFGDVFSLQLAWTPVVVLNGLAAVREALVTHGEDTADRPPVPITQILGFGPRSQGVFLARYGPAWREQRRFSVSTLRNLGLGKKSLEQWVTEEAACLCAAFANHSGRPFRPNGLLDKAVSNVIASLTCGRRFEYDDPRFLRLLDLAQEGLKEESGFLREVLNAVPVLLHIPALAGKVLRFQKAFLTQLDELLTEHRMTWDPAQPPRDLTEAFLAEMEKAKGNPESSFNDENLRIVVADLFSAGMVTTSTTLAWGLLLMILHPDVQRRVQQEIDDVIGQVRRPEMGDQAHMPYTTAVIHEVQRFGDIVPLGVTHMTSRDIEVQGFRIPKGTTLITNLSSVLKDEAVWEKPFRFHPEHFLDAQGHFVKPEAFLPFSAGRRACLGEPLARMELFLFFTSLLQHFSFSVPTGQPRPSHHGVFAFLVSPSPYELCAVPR

Sequence of Acetyl-CoA carboxylase 2 (O00763 whole entry): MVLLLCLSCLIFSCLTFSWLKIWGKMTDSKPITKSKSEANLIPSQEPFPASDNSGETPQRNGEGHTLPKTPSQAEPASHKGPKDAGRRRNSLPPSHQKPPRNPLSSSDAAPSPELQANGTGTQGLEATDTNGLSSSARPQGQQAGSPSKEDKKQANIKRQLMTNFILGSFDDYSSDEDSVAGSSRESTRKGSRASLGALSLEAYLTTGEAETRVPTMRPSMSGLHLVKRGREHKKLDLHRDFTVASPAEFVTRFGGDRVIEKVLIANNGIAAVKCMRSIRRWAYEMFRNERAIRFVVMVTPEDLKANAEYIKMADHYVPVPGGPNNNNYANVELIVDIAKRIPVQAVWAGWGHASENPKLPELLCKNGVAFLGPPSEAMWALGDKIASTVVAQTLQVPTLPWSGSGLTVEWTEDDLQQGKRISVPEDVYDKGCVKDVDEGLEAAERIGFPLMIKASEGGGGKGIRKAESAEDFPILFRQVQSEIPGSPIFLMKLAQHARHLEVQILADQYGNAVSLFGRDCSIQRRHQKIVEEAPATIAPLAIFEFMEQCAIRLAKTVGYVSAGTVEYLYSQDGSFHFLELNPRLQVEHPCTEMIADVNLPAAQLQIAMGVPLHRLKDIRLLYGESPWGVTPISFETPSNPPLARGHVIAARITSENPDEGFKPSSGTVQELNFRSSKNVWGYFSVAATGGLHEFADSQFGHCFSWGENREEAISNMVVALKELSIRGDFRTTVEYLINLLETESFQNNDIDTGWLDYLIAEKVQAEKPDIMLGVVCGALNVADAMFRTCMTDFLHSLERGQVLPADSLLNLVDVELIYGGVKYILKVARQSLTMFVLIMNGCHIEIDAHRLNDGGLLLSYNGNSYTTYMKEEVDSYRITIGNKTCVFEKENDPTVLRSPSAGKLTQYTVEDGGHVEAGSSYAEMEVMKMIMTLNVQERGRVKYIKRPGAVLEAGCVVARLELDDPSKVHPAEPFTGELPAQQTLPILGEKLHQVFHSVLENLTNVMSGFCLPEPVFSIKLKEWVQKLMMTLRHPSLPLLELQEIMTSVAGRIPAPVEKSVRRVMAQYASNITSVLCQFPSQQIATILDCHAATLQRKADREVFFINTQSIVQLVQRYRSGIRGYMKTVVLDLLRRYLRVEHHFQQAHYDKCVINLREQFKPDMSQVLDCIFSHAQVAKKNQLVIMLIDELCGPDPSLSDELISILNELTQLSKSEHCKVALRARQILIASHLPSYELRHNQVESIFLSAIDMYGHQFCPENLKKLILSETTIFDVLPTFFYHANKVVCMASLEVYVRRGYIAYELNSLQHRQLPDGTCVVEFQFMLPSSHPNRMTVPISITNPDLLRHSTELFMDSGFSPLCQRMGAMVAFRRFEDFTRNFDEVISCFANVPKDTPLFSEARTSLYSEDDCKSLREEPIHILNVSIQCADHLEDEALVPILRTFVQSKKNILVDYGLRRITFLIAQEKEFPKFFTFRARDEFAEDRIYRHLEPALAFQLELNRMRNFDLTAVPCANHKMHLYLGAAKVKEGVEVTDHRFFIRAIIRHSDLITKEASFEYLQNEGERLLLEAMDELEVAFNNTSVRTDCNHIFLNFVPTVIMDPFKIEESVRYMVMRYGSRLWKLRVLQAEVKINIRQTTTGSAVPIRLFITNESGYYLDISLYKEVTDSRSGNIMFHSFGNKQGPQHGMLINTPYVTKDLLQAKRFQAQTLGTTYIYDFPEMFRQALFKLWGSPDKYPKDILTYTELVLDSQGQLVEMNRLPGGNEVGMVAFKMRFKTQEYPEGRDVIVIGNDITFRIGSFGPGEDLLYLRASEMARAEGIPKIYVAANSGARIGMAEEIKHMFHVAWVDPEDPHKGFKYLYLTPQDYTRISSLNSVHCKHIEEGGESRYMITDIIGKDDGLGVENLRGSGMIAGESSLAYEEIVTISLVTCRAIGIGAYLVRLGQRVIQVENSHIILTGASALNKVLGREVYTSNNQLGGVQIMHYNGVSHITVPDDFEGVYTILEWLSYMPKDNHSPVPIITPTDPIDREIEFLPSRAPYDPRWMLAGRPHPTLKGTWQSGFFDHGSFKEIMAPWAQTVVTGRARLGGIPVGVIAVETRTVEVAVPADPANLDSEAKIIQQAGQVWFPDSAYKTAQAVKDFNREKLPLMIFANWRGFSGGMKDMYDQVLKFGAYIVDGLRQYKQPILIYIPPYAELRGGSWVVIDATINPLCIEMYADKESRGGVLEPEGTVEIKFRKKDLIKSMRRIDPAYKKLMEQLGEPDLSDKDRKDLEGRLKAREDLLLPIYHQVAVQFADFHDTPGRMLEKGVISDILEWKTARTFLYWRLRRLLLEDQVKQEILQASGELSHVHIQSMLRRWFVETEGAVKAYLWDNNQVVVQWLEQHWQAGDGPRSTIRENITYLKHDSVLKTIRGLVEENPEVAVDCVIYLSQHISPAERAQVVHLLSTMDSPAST
Sequence of CYP3A4 (P08684 whole entry): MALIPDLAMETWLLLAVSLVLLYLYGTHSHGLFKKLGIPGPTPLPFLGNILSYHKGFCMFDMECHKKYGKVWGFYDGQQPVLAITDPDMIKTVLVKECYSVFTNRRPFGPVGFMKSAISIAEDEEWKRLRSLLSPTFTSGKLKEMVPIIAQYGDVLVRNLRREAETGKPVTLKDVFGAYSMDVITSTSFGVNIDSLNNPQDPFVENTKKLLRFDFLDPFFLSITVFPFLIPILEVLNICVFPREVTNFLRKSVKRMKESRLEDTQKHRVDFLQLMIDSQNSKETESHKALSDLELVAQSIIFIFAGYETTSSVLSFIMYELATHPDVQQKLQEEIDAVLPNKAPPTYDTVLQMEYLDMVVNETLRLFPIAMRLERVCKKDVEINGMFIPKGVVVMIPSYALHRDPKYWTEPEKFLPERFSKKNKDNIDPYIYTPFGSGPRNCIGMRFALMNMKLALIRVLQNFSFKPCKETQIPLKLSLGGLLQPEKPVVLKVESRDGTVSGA
Sequence of CYP2C9 (P11712 whole entry): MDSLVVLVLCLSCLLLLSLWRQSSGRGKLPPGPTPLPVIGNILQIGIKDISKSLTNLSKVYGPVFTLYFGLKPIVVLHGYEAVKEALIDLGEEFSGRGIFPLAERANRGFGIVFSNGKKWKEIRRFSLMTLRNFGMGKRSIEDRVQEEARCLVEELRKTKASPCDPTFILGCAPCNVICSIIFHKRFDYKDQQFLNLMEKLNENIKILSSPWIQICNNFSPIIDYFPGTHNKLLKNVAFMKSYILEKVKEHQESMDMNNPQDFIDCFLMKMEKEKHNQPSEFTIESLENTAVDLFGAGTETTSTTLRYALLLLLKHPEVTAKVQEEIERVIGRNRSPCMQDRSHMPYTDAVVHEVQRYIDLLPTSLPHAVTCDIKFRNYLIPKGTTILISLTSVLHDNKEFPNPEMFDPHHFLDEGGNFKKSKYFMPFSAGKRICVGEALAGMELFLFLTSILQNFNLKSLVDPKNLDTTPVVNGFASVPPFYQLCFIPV
Sequence of CYP2C19 (P33261 whole entry): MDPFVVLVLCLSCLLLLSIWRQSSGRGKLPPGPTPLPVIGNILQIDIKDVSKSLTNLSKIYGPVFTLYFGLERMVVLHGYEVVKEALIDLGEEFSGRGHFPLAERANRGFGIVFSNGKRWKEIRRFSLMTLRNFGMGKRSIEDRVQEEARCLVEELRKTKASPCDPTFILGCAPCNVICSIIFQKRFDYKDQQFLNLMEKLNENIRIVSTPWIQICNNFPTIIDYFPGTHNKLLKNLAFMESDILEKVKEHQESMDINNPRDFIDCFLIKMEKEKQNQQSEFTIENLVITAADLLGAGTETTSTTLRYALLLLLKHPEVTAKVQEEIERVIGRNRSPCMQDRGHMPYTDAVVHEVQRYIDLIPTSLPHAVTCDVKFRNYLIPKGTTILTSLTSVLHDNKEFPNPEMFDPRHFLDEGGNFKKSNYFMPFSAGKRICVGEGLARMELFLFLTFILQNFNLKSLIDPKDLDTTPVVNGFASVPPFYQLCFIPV

Compound | IC50 (Acetyl-CoA carboxylase 1 [1]) | logD [2] | IC50 (Acetyl-CoA carboxylase 2) | also measured
CC(C)(C)OC(=O)NC[C@H]1CC[C@H](CNC(=O)c2cc(N3CCC(CCO)CC3)nc3ccccc23)CC1 | 2300 nM | 4.5 | 230 nM | Ratio IC50 (Homo sapiens): 10
CC(C)(C)OC(=O)NC[C@H]1CC[C@H](CNS(=O)(=O)c2cc(-c3ccccc3)nc3ccccc23)CC1 | – | – | 690 nM | –
CC(C)(C)OC(=O)NC[C@H]1CC[C@H](CNC(=O)c2cc(N3CCC(CN)CC3)nc3ccccc23)CC1 | 4300 nM | 3.2 | 690 nM | –
O=C(c1c2ccccc2cc2ccccc12)N1CCC(N2CCC[C@@H](C(=O)N3CCOCC3)C2)CC1 | – | – | – | Activity (Rattus norvegicus): 50%
Cc1cc(C(=O)NC[C@H]2CC[C@H](CNC(=O)OC(C)(C)C)CC2)cc(-c2ccccc2)n1 | – | 5.3 | – | –
CN(C)CCC1CCN(c2cc(C(=O)NC[C@H]3CC[C@H](CNC(=O)OC4CCOCC4)CC3)c3ccccc3n2)CC1 | – | 2.3 | – | –
CC(C)(C)OC(=O)NC[C@H]1CC[C@H](CNC(=O)c2cc(N3CCC(CCN4CC(O)C4)CC3)nc3ccccc23)CC1 | 1000 nM | 3.6 | – | IC50 (Acetyl-CoA carboxylase 1 [3]): 250 nM; IC50 [4]: 150 nM; bioavailability [5]: 135%; microsomal CLint at 1 µM [6]: 16 µL/min/mg; clearance [7]: 70 mL/min/kg; half-life [8]: 4.3 h; clearance [9]: 33 mL/min/kg; Vd [10]: 3.6 L/kg; fraction unbound at 18 h, 10 µM [11]: 0.033; Activity (Rattus norvegicus): 50%; solubility at 16 h [12]: 80 µM (≈ 46.4 µg/mL)
CN(C)CCN1CCN(c2cc(C(=O)NC[C@H]3CC[C@H](CNC(=O)OC(C)(C)C)CC3)c3ccccc3n2)CC1 | 5300 nM | 3.4 | 730 nM | inhibition at 13 µM (CYP3A4): < 50%; inhibition at 13 µM (CYP2C9): < 50%; microsomal CLint at 1 µM [6]: < 12 µL/min/mg; inhibition at 13 µM (CYP1A2): < 50%; inhibition at 13 µM (CYP2C19): < 50%; inhibition at 13 µM (CYP2D6): < 50%; solubility at 16 h [12]: 73 µM (≈ 40.4 µg/mL)
CCOC(=O)NC[C@H]1CC[C@H](CNC(=O)c2cc(N3CCC(CCN(C)C)CC3)nc3ccccc23)CC1 | 8000 nM | 2.6 | 1400 nM | –
CC(C)(C)OC(=O)NC[C@H]1CC[C@H](CNC(=O)c2cc(N3CCNCC3)nc3ccccc23)CC1 | 13000 nM | 2.9 | – | –

Continued, in another order:

IC50 (Acetyl-CoA carboxylase 1 [1]) | logD [2] | IC50 (Acetyl-CoA carboxylase 2) | Compound | also measured
2900 nM | 2.5 | 750 nM | CC(C)(C)OC(=O)NC[C@H]1CC[C@H](CNC(=O)c2cc(-c3ccc(C(=O)O)cc3)nc3ccccc23)CC1 | –
1700 nM | 3.2 | – | CC(C)(C)OC(=O)NC[C@H]1CC[C@H](CNC(=O)c2cc(-c3ccc(CN)cc3)nc3ccccc23)CC1 | –
– | – | 1000 nM | CC(C)(C)OC(=O)NC[C@H]1CC[C@@H](CNC(=O)c2cc(-c3ccccc3)nc3ccccc23)CC1 | –
– | 4.7 | 780 nM | CC(C)(C)OC(=O)NC[C@H]1CC[C@H](CNC(=O)c2cc(-c3ccccc3)nc3[nH]ccc23)CC1 | –
– | 5 | – | Cc1noc(C)c1-c1cc(C(=O)NC[C@H]2CC[C@H](CNC(=O)OC(C)(C)C)CC2)c2ccccc2n1 | –

— ChEMBL document CHEMBL1817551, “Design of small molecule inhibitors of acetyl-CoA carboxylase 1 and 2 showing reduction of hepatic malonyl-CoA levels in vivo in obese Zucker rats” (Bioorg Med Chem, 2011)
